High-throughput results (PubChem)
Rows were chosen to be rich in hits. Some 1.9% of all compounds tested hit in one or more screens of this group.
IMP-1 inhibitor = IMP-1 metallo-beta-lactamase inhibitors, primary screen, biochemical, epi-absorbance readout, Pseudomonas aeruginosa enzyme | metallo-beta-lactamase IMP-1 (Pseudomonas aeruginosa) | purified IMP-1, nitrocefin hydrolysis, epi-absorbance fluorescence | inhibition, % at 5.6 µM | hit rate 0.45% among 290,000;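 active = inhibition above the mean plus 3 SD of all compounds in the same screening run, cut at about 4.5% in these data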;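 note: 0% = IMP-1 with DMSO and 100% = DMSO wells lacking enzyme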
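Assay system: purified IMP-1; Quantity: IMP-1 0.2 nM before substrate addition; Medium: HEPES buffer pH 7.1 with ZnSO4 and Brij 35; Incubation: 15 min enzyme–compound preincubation, then 25 min nitrocefin reaction, 25 °C; Signal: fluorescence quenching readout, ex 480/em 530 nm; Controls: DMSO with and without IMP-1; Repeats: singlicate testing.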
VIM-2 inh = VIM-2 metallo-beta-lactamase inhibitors, primary screen, biochemical, epi-absorbance readout, Pseudomonas aeruginosa enzyme | hit rate 0.89% among 290,000 | inhibition, % at 5.6 µM | AID 1527, 2009 | purified VIM-2, nitrocefin hydrolysis, epi-absorbance fluorescence;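 active = inhibition above the mean of all tested compounds plus 3 SD, cutoff set per screening run, cut at about 7.5% in these data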;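 note: red hydrolysis product quenches plate fluorescence so inhibitors raise well fluorescence; 0% = enzyme with DMSO and 100% = DMSO without enzyme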
FID counter = compounds displacing fluorescent DNA intercalator, primary screen, artefact control for HCV NS3 helicase inhibitor project, biochemical, FID fluorescence; inhibition, % at 7.9 µM; hit rate 0.17% among 290,000; AID 1845, 2009; DNA fluorescent intercalator displacement; in the data active = inhibition above about 37%;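 note: 0% = vehicle and 100% = reference compound; higher means more ethidium bromide displaced from hairpin DNA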
HCV NS3 hel inh = inhibitors of HCV NS3 helicase, primary screen, biochemical, Cy5 molecular beacon fluorescence; Hepatitis C virus NS3 helicase; NS3 helicase DNA unwinding; inhibition, % at 10.9 µM; hit rate 0.56% among 290,000;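 active = inhibition above the mean of all tested compounds plus 3 SD, set per campaign, cut at about 35% in these data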;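 note: 0% = DMSO wells and 100% = thioflavine S control wells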
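Material: hepatitis C virus NS3 helicase domain fragment enzyme; measured by: Cy5 fluorescence, 0 and 60 min reads; control set: DMSO and thioflavine S; incubation: 60 min unwinding reaction at 25 °C after ATP addition; read-out basis: % inhibition from 60/0 min fluorescence ratio, DMSO 0%, thioflavine S 100%; repeats: singlicate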
* hit, by the source's call.

SMILES	IMP-1 inhibitor	VIM-2 inh	FID counter	HCV NS3 hel inh
Cc1ccc2c(CN3CCN(Cc4ccccc4)CC3)cc(=O)oc2c1C	0	9.9*	-1	-23
O=C(C/C=N\OCc1c(Cl)cccc1Cl)Oc1ccc(Cl)cc1Cl	12*	-2	-5	5
O=C(O)C1CCN(C(=O)COc2ccc3c4c(c(=O)oc3c2)CCC4)CC1	-2	2	-12	3
COc1ccc(N(CC(=O)NCCSc2ccc(C)cc2)S(=O)(=O)c2ccccc2)c(OC)c1	-2	0	-34	-17
NC(=O)N/N=C/c1ccccc1OCC(=O)NCc1ccccc1	-2	-2	-7	4
Cc1cc(OCC(=O)N2CCOCC2)cc2oc(=O)c3ccccc3c12	-2	9.5*	-8	11
Cc1ccc2c(CN3CCOCC3)cc(=O)oc2c1C	-2	0	-13	-6
C=CCn1c(C)c(/C=C/c2cc[n+](C)cc2)c2ccccc21	4	9.3*	16	-22
CCCCn1c(=N)n(CC(O)COc2ccc(C)cc2)c2ccccc21 (configuration not stated)	1	-1	41*	-92
C=CCn1cc(/C=C/c2cc[n+](C)cc2)c2ccccc21	7.8*	10*	4	-14
Cc1ccc(OCC(=O)N2CCOCC2)cc1C	-1	-1	-3	-1
CCN(C(=O)c1cc(S(=O)(=O)N2CCCCC2)c[nH]1)c1ccc(OC)cc1	-3	-1	-45	4
CCc1cc(C(=O)OC)c(NC(=O)CCC(=O)O)s1	15*	1	-7	4
CCOC(=O)/C(C#N)=C\C1=C(N2CCOCC2)CC(C)(C)OC1	-2	-1	-13	8
CN(C)CCSc1nnc2[nH]c3ccccc3c2n1	-1	10*	19	9
COc1ccc(CNC(=O)c2coc(=O)c3ccccc23)cc1	-1	-3	-2	-2
CCN1CCN(Cc2c(O)ccc3c2O/C(=C\C=C\c2ccccc2OC)C3=O)CC1	28*	5	-8	-70
CC(Oc1ccc2c3c(c(=O)oc2c1)CCC3)C(=O)NCc1cccnc1 (configuration not stated)	-2	9.6*	-16	0
Cn1c(=O)c2c(nc(Oc3ccccc3Br)n2C)n(C)c1=O	-3	10.0*	-27	5
COc1ccc(S(=O)(=O)N2CCN(C(=O)NCc3ccc(C)cc3)CC2)cc1	-3	-1	-37	9
COc1ccc(N2C(=O)CC(Sc3ncccc3C(=O)O)C2=O)cc1 (configuration not stated)	-3	0	-1	-7
c1ccc(C2=Nn3c(nnc3-c3ccco3)SC2)cc1	0	8.3*	-12	-7
CSc1nc2sc3c(c2c2nncn12)CCC3	-1	11*	1	-8
Cc1ccc(C)c(C(=O)NCCN(C)C)c1	-3	-5	-8	5
Brc1ccccc1C1=Nn2c(nnc2-c2ccco2)SC1	-2	8.0*	-19	8
SMILES	IMP-1 inhibitor	VIM-2 inh	FID counter	HCV NS3 hel inh
CCOc1ccc(-n2ccnc2SCC(=O)Nc2cc(C)on2)cc1	-1	-4	-9	0
O=C1CN(CC(=O)Nc2cccc(Cl)c2Cl)c2ccccc2N1	-2	-4	7	-1
O=C(O)c1cccnc1SC1CC(=O)N(c2ccccc2)C1=O (configuration not stated)	5.2*	-1	3	-2
ON=C1c2cc(OCCN3CCCCC3)ccc2-c2ccc(OCCN3CCCCC3)cc21	5.6*	6	15	7
Cc1cc(-c2nnc(SCC(=O)Nc3ccccc3C)n2N)n[nH]1	-4	-1	-7	4
Cc1ccc2c(CN3CCN(CCO)CC3)cc(=O)oc2c1C	-2	9.9*	12	7
O=C(N/N=C/c1ccc(OC(=O)c2cccc(F)c2)cc1)c1cccnc1	4.6*	1	-25	5
CC(C)CN(C(=O)COC(=O)c1c2c(nc3ccccc13)CCC2)c1c(N)n(Cc2ccccc2)c(=O)[nH]c1=O	-1	2	-30	-11
CNc1ccc(Br)cc(C(=O)/C=C/c2ccc(OC)cc2OC)c1=O	0	-2	-19	33
O=C(COc1ccc2c3c(c(=O)oc2c1)CCC3)N1CCN(c2ccc(F)cc2)CC1	-2	9.1*	-35	-9
Cc1ccc(C(=O)NCCN(C)C)cc1C	5.4*	-3	-1	5
Cc1cc(C)c2oc(=O)cc(CN3CCN(Cc4ccccc4)CC3)c2c1	-1	1	-6	-28
CC(Oc1ccc2c3c(c(=O)oc2c1)CCCC3)C(=O)NCC(O)c1ccccc1 (configuration not stated)	-1	5	-29	-5
Cc1ccccc1C(=O)Nc1nnc(S(=O)(=O)N(C)Cc2ccco2)s1	-3	9.8*	-20	11
CN(Cc1ccco1)S(=O)(=O)c1nnc(NC(=O)c2ccccc2Cl)s1	-3	9.1*	-16	14
CCOC(=O)N1CCN(C(=O)CNC2CCCCCCC2)CC1	-2	-1	15	9
c1nnc2c3c4c(sc3ncn12)CCCC4	-3	-3	6	6
Brc1ccccc1C1=Nn2c(nnc2-c2ccccc2)SC1	-5	-1	-25	3
CCNc1ccc(Br)cc(C(=O)/C=C/c2ccc(Cl)cc2)c1=O	4.5*	1	-11	28
CCOC(=O)CNc1nc(OCC#N)nc(N2CCOCC2)n1	20*	-2	-4	5
CCC(=O)Nc1nnc(S(=O)(=O)N(C)Cc2ccco2)s1	-4	-4	1	5
C=CCNC(=S)NCC=C	-2	0	2	0
COc1ccc(C(C)=O)c(Oc2cc(NN3CCCCC3)c([N+](=O)[O-])cc2[N+](=O)[O-])c1	-4	-2	-1	-5
CC(C)[C@H](NC(=O)N1CCn2c1nc1ccccc12)C(=O)NC1CCCCC1	1	0	-39	31
O=C(N/N=C/c1ccc(OC(=O)c2ccc(Br)cc2)cc1)c1ccncc1	7.6*	-3	-9	20
SMILES	IMP-1 inhibitor	VIM-2 inh	FID counter	HCV NS3 hel inh
Cc1ccc(CN(C)C2CCN(C)CC2)cc1	0	0	9	12
Clc1ccc(OCCN2CCCCC2)cc1Cl	-1	-4	12	-11
NC(=O)C1CCN(C(=O)COc2ccc3c4c(c(=O)oc3c2)CCCC4)CC1	0	11*	-14	-9
CN(C)CCNC(=O)c1ccc(Sc2ccc(Br)cc2)c([N+](=O)[O-])c1	-2	-4	39*	-42
Fc1cccc(CSc2nnc3c(n2)[nH]c2ccccc23)c1	-1	-1	-3	-5
O=C(O)c1ccc(COc2ccc3c4c(c(=O)oc3c2)CCC4)o1	0	8.5*	-21	18
CS(=O)(=O)N(Cc1ccccc1Cl)c1ccc(C(=O)N2CCCC2)cc1	-4	0	-32	-2
CC1=C(C(=O)N2CCOCC2)C(c2cc(C)ccc2C)NC(=S)N1 (configuration not stated)	-2	-3	-9	-10
O=C(N/N=C/c1ccc(OC(=O)c2cccc(Br)c2)cc1)c1cccnc1	9.7*	-1	-18	1
